Substitutions are numbered along the chain they refer to. Names may count otherwise.

Data set [1] in a line: Stability of ATP binding of DnaA at 4°, 30° or 42°C, filter retention assay. On the set-up: species or system E. coli. Put shortly:
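Purified DnaA (1.9 μM) was loaded with 1 μM [α-32P]ATP in PP-60 buffer for 15 min at 4°C, then held at 4°, 30° or 42°C. Aliquots were withdrawn at timed intervals. Bound nucleotide was measured by retention on nitrocellulose filters and scintillation counting.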

A short description of data set [2]: DTSSP cross-linking for higher-oligomer forms of DnaA. It counts as biochemical, E. coli. The settings on record: ATP form treated with DTSSP.
A short description of data set [3]: ThermoFluor assay, melting point of DnaA proteins. It counts as physicochemical, E. coli.
The next data set deals with E. coli EH3827. Kind of data set: In vivo replication assay, poriC transformation of ∆dnaA cells. It is filed as cell-based. Conditions: 0.1 or 0.2% arabinose, versus DnaA WT.
In the next data set the test system is E. coli MG1655. The experiment in a line: Growth of wild-type host on overexpression of DnaA. It is filed as cell-based. The settings on record: 30°C, WT host.
The subject of data set [4] is E. coli CM742 (dnaA46ts) carrying pRD (seqA). The experiment in a line: Growth of dnaA46ts cells with SeqA-expressing plasmid pRD. It counts as cell-based. Conditions: 30°C, IPTG 50 μM (SeqA expressed), no arabinose, 0.2% arabinose or 0.2% glucose. Put shortly: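 Cells carrying the IPTG-inducible seqA plasmid were made competent on LB-agar with tetracycline and 50 μM IPTG. They were transformed with pBAD-based dnaA plasmids and selected at 30°C on tetracycline (12.5 μg/ml) plus ampicillin (100 μg/ml). Single colonies were grown in LB to OD600 ~0.1. Equal OD units were replica-plated with no sugar, 0.2% arabinose or 0.2% glucose.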

The next data set concerns E. coli CM742 (dnaA46ts). Kind of data set: Flow cytometry, total DNA content per cell. It is filed as cell-based. The settings on record: 30°C, 0.2% arabinose, rifampicin and cephalexin 2.5 hours. Put shortly:
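Host is dnaA46ts E. coli transformed with pBAD-derived plasmids carrying wild-type or mutant dnaA under an arabinose promoter. Overnight LB cultures with antibiotics were diluted to OD600 ~0.005 and grown 45 min. Each culture was split: one half got 0.2% arabinose, the other 0.2% glucose. At 30°C to OD600 0.15, then rifampicin (150 μg/ml) plus cephalexin (10 μg/ml) for 2.5 h; DNA content measured by flow cytometry.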

Data set [5] has as its system E. coli EH3287 (∆dnaA/pgsA^+). Kind of data set: Subcellular fractionation and immunoblotting of DnaA. It is filed as cell-based. Conditions: 0.2% arabinose for 90 min. Put shortly:
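ΔdnaA/pgsA+ cells carrying arabinose-inducible dnaA alleles were grown to OD600 ~0.1, then induced with 0.2% arabinose for 90 min. Lysis used lysozyme (300 μg/ml) plus three freeze-thaw cycles. Cytosol and membranes were separated at 44,000 rpm for 30 min. Membranes were solubilized in octyl-thio-glucoside or CHAPS, recentrifuged and dialysed overnight. Protein levels are relative to wild type, averaged over three biological replicates.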
On the technique in general: A western blot detects proteins with antibodies after separation by electrophoresis.

Data set [6] in a line: ThermoFluor assay with SUVs composed of DOPG. It is filed as physicochemical, E. coli. The settings on record: ATP-bound form. Put shortly:
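DnaA (10 μM) was pre-incubated with 5 mM ATP on ice for 15 min, then mixed with DOPG small unilamellar vesicles at the stated concentrations. SYPRO Orange (50× dilution) was added to 50 μl final volume. Fluorescence was recorded from 25° to 95°C at 1 min/°. Tm and −dF/dT came from a variable-slope sigmoidal fit.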
For orientation: DSF heats the sample and reads unfolding from a dye or from intrinsic fluorescence.

For data set [7] the following is noted: 37°C, at least 60 min, not challenged with acidic phospholipids; cited from earlier work.
[8] abbreviates: 4° and 30°C, with reduced affinity.
The mark [9] stands for this setting: protein 5 μM with ATP 5 mM (Fig. 2).
Where [10] appears, read: ATP-bound form, protein 10 μM, ATP 5 mM, no SUVs (Fig. 7C).

B1: DnaA(D118Q): DnaA mutant, Asp^118 in the linker domain substituted with Gln (protein)
chain: MSLSLWQQCLARLQDELPATEFSMWIRPLQAELSDNTLALYAPNRFVLDWVRDKYLNNINGLLTSFCGADAPQLRFEVGTKPVTQTPQAAVTSNVAAPAQVAQTQPQRAAPSTRSGWQNVPAPAEPTYRSNVNVKHTFDNFVEGKSNQLARAAARQVADNPGGAYNPLFLYGGTGLGKTHLLHAVGNGIMARKPNAKVVYMHSERFVQDMVKALQNNAIEEFKRYYRSVDALLIDDIQFFANKERSQEEFFHTFNALLEGNQQIILTSDRYPKEINGVEDRLKSRFGWGLTVAIEPPELETRVAILMKKADENDIRLPGEVAFFIAKRLRSNVRELEGALNRVIANANFTGRAITIDFVREALRDLLALQEKLVTIDNIQKTVAEYYKIKVADLLSKRRSRSVARPRQMAMALAKELTNHSLPEIGDAFGGRDHTTVLHACRKIEQLREESHDIKEDFSNLIRTLSS
modifications: left off: His10, N-terminal, state not stated
Regarding B1, the “retention of bound ATP” value in data set [1] (setting [8]) is listed as “maintained its ATP form”. Further, the “formation of higher-order oligomer assemblies” value in data set [2] is “higher-order oligomer assemblies were not formed”. The melting point in data set [3] (setting [9]) is 49 °C. The “reduction in the number of transformants” value with E. coli EH3827 is recorded as “at least 50 fold”. For the same molecule, the “growth of the host on induced expression” value in the data set on E. coli MG1655 is listed as “no growth defect”. Moreover, the “growth on LB-agar plates” value in data set [4] was “showed growth at 30 °C”. In addition, the “overreplication / DNA content per cell upon induction of DnaA” value with E. coli CM742 (dnaA46ts) is recorded as “more extensive”. Moreover, in data set [5], the “DnaA in OTG-solubilized membrane fraction (immunoblotting)” value is listed as “abundant accumulation in the membrane”.

B2: mutant DnaA protein where Asp^118 is substituted with Gly: DnaA mutant, Asp^118 substituted with Gly (protein, UniProt P03004 1-467, looked up, variant D118G)
Chromosomal replication …: B1 chain with Q118G
With B2, the melting point in [3] (setting [9]) came out at 55 °C.

B3: DnaA(D118A) (protein, UniProt P03004 1-467, looked up, variant D118A)
Chromosomal replication …: B1 chain with Q118A
Regarding B3, the “retention of bound ATP” value in data set [1] (4°, 30° and 42°C, up to 60 min) is given as “retained ATP at different temperatures comparably”. In addition, the melting point entry in data set [3] (setting [9]) was “no shift”.

B4: DnaA(L366K): DnaA with substitution L366K in the AAA+ membrane-binding region (protein, UniProt P03004 1-467, looked up, variant L366K)
Chromosomal replication …: B1 chain with Q118D, L366K
B4 returned a melting point in data set [3] (setting [10]) of 54 °C. The “melting point (peak)” value is 50 °C in data set [6] (25 μM DOPG SUVs (Fig. 7D)) and “did not shift further” in data set [6] (100 μM DOPG SUVs (Fig. 7E)). For the same molecule, the “DnaA in OTG-solubilized membrane fraction (immunoblotting)” value in data set [5] is listed as “retained in the OTG-solubilized membrane fractions”.

B5: DnaA(A184V): control DnaA mutant defective in ATP binding, changed residue within nucleotide-binding pocket of domain III (protein, UniProt P03004 1-467, looked up, variant A184V)
Chromosomal replication …: B1 chain with Q118D, A184V
In the case of B5, in [1] (setting [8]), the “retention of bound ATP” value was “maintained its ATP form”. This molecule also gave a melting point in [3] (setting [9]) of 49 °C. Also, the “reduction in the number of transformants” value with E. coli EH3827 is given as “at least 50 fold”. Further, the “growth on LB-agar plates” value in data set [4] is “showed growth at 30 °C”. In the data set with E. coli CM742 (dnaA46ts), the “overreplication / DNA content per cell upon induction of DnaA” value is reported as “more extensive”.

B6: DnaA(WT): wild-type E. coli chromosomal replication initiator protein DnaA, purified 10× histidine-tagged (protein)
chain: B1 chain with Q118D
modifications: left off: His10, N-terminal, state not stated
On to B6, for which, in data set [1] (4°, 30° and 42°C, up to 60 min), the “retention of bound ATP” value is on record as “retained ATP at different temperatures comparably”. Further, the melting point result in [3] (setting [10]) is “approximately 57 °C”; in data set [3] (setting [9]), 57 °C. For the same molecule, in [6] (100 μM DOPG SUVs (Fig. 7E)), the “melting point (peak)” value amounted to 44 °C. For the same molecule, in data set [5], the “DnaA in OTG-solubilized membrane fraction (immunoblotting)” value is “retained in the OTG-solubilized membrane fractions”. In data set [7], the “ATP-DnaA complex remaining intact” value is on record as more than 90%.

B7: Apo-DnaA: DnaA protein without bound nucleotide, ground or inactive state (protein, UniProt P03004 1-467, looked up)
Chromosomal replication …: B1 chain with Q118D
modifications: nucleotide-free
In the case of B7, the melting point in [3] (Apo form, no ATP) was found to be 44 °C.

Source of the values: PMC9534497 (Science Advances, 2022).
